Bioassay records (PubChem)
Shown are actives, neighbours in structure and some others; about 2.6% of the full set was active somewhere.
mABHD4 FP – inhibits mouse alpha/beta hydrolase domain 4; Q8VD66; purified mABHD4, FP-Rh probe fluorescence polarization; inhibition, % at 8.92 µM; 370,000 compounds, 0.54% hits;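 active = inhibition exceeding the mean over every tested compound plus 3 SD, cut at about 30% in these data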;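 note: 0% = plate median of compound wells and 100% = S159A mutant with DMSO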
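Doses – 8.92 µM, single dose · Material – wild-type mouse ABHD4 protein · Replication – single well per compound (singlicate) · Measure – percent inhibition of probe binding, normalized to plate controls · Schedule – 45 min compound pre-incubation plus 60 min probe step, 25 °C · Detection – fluorescence polarization with parallel and perpendicular emission, 525/598 nm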
HTRA1 inh – HTRA1 (human) protease inhibition; recombinant HTRA1, FP-rhodamine activity-based probe, fluorescence polarization; 340,000 compounds, 0.5% hits; Q92743; inhibition, % at 5.96 µM; in the data active = inhibition above about 36%;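 note: 0% = enzyme with DMSO and 100% = wells lacking enzyme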
PRMT1 FP inh – PRMT1 (human) inhibition, primary screen. Q99873. recombinant PRMT1, activity-based probe fluorescence polarization. inhibition, % at 2.79 µM. 370,000 compounds, 1.3% hits. AID 652257;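 active = inhibition above about 21% made by adding two undisclosed values, limit read from the data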
Target sequence (Q99873 whole entry, looked up): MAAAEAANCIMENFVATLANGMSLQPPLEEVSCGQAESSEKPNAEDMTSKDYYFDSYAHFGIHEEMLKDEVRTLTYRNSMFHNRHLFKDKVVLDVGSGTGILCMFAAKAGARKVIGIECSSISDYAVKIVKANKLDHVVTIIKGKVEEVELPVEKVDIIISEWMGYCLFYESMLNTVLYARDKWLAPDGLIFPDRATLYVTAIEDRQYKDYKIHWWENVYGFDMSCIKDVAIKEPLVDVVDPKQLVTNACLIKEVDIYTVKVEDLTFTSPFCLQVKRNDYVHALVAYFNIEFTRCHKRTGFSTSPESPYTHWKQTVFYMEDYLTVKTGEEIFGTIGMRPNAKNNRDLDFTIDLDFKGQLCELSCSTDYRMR
TCR CD3 inh – human TCR-CD3 binding inhibition; AID 651800; TAMRA-labeled TCR probe fluorescence, biochemical; 360,000 compounds, 0.37% hits; inhibition, % at 9.4 µM; in the data active = inhibition above about 19%;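 note: recombinant mutant TCR 2C K166C tagged with TAMRA read by polarization; 0% = receptor in buffer alone and 100% = receptor with positive control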
SIAE inh – human SIAE inhibition, primary screen; 370,000 compounds, 0.69% hits; inhibition, % at 9.66 µM; SIAE FP-Rh probe binding, fluorescence polarization; Q9HAT2; AID 1053197;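 active = inhibition above a cutoff: mean of compounds within the control limits plus 3 SD of those, cut at about 17% in these data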;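 note: 0% = plate median of compound wells and 100% = probe without SIAE protein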
PRMT1 inh conf – PRMT1 (human) inhibition, FP confirmation | shares compounds with PRMT1 FP inh | recombinant His-PRMT1, activity-based probe fluorescence polarization | inhibition, % at 2.79 µM | 3,300 compounds, 42% hits;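 active = mean inhibition across replicates above the hit cutoff derived for the earlier primary screen, cut at about 22% in these data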
* = called active by the depositor; nt = no result shown.

SMILES | mABHD4 FP | HTRA1 inh | PRMT1 FP inh | TCR CD3 inh | SIAE inh | PRMT1 inh conf
COc1cc(CNC(=O)c2cnccn2)cc(OC)c1 | -2 | -1 | 2 | 8 | 5 | nt
O=c1c2cc([N+](=O)[O-])ccc2sn1-c1ccccc1 | 20 | 5 | 64* | 0 | 5 | 81*
O=C(NC(=S)N1CCCCC1CO)c1cccs1 (stereo not given) | -3 | 9 | 33* | -2 | -8 | 13
Cc1ccc(-c2nc3sc(C(N)=O)c(N)c3c3c2CCCC3)cc1 | -2 | -13 | 17 | 3 | 12 | nt
CC(C)(C)OC(=O)NCCCCCc1nnc(SCc2ccccc2)o1 | 4 | 2 | 81* | 6 | 6 | 0
C=CCOC(=O)C(CO)NC(=O)CCCC(=O)O (stereo not given) | -1 | nt | -4 | nt | 0 | nt
CCOC(=O)C1Cn2c(nc3c(c2=O)C2(CCCC2)Cc2ccccc2-3)S1 (stereo not given) | -4 | -4 | 1 | 0 | -2 | nt
Cc1c(NC(=O)C2CCCN(S(=O)(=O)c3ccccc3[N+](=O)[O-])C2)c(=O)n(-c2ccccc2)n1C (stereo not given) | 1 | nt | -10 | nt | -3 | nt
COc1ccc(/C=N/NC(=O)c2ccc(C)cc2)cc1CN1CCN(c2ccc(F)cc2)CC1 | nt | -6 | nt | nt | nt | nt
COC(=O)[C@]12C[C@H](CC(=O)NCc3cccc(C(F)(F)F)c3)C(=O)N(Cc3ccco3)C1=C[C@H](C(C)(C)C)O[C@@H]2C | -10 | nt | 3 | nt | 3 | nt
NC(=O)c1csc(-c2ccncc2)n1 | -3 | 3 | 1 | -7 | -2 | nt
O=[N+]([O-])c1ccc(O)c(C=Nc2ccc3c(c2)OCO3)c1 | 7 | 10 | 10 | -5 | 4 | nt
CN(C)CCCN(C(=O)c1ccc(S(=O)(=O)N2CCc3ccccc32)cc1)c1nc2c(Cl)cccc2s1 | 12 | -26 | 33* | -4 | -4 | 8
O=C1CC(NCc2ccc3c(c2)OCO3)C(=O)N1Cc1ccc2c(c1)OCO2 (stereo not given) | 1 | -2 | 56* | 8 | -1 | 0
CCOc1ccc(N2C(=O)CC(NCCc3c[nH]c4ccccc34)C2=O)cc1 (stereo not given) | 5 | -2 | 31* | -1 | 7 | 14
COC(=O)c1c(N2C(=O)CC(Sc3ccccc3C(=O)O)C2=O)sc(C)c1C (stereo not given) | 11 | -2 | 64* | -7 | -5 | 51*
CC(C)c1ccc[n+](-c2nc([O-])sc2C=O)c1 | -2 | nt | 3 | -4 | -4 | nt
CC(C)CN1CN2CCc3ccccc3C2CS1(=O)=O (stereo not given) | 5 | nt | -5 | nt | 1 | nt
O=C(NNC(=S)NC(=O)c1cccnc1)c1ccccc1 | 14 | 7 | 5 | 15 | 8 | nt
CCOC(=O)CSc1nnc(NCC(=O)OC(C)C)c(=O)[nH]1 | 0 | 3 | 54* | 7 | 15 | 67*
CC(CN1c2ccccc2Sc2ccccc21)N(C)C (stereo not given) | 4 | 8 | 0 | 5 | 6 | nt
COc1ccccc1/C=N/NC(=O)CSc1cc(C)nc2ccccc12 | -1 | -10 | 33* | 3 | -9 | 1
CC(C)(C)c1nnc(SCC(=O)c2ccccc2)n(N)c1=O | 0 | 6 | 75* | -1 | 0 | 57*
COC(=O)[C@@]12CCCCC3=C1N(CCC3)C(=O)[C@H]2CC(=O)NCC1CCCCC1 | 2 | nt | 0 | nt | -2 | nt
O=C1CSc2ccc(C(=O)N3CCCC(C(=O)N4CCCN(Cc5ccccc5)CC4)C3)cc2N1 (stereo not given) | -2 | nt | -7 | nt | 11 | nt
SMILES | mABHD4 FP | HTRA1 inh | PRMT1 FP inh | TCR CD3 inh | SIAE inh | PRMT1 inh conf
COCCCN(C(=O)c1cc(-c2ccco2)nc2ccccc12)c1c(N)n(Cc2ccccc2)c(=O)[nH]c1=O | -8 | 3 | 47* | 18 | 4 | 11
COc1ccc(S[C@]2(C(=O)N3CCN(C(C)=O)CC3)CC(=O)N(S(=O)(=O)c3ccc(F)cc3)[C@@H]2c2ccc(OC)cc2)cc1 | 11 | nt | 43* | nt | 9 | 37*
CCOC(=O)CNC(c1ccccc1)c1cc(Br)ccc1NC(=O)CCN1CCOCC1 (stereo not given) | 11 | -31 | 37* | 5 | 3 | 0
CC(=O)NCCN=C(C)c1sc2ccccc2c1O | 2 | 4 | 25* | -1 | 3 | 21*
COc1ccc(C(c2nnnn2C(C)(C)C)N2CCN(C/C=C/c3ccccc3)CC2)cc1 (stereo not given) | -2 | nt | 35* | -6 | -6 | 7
Cc1cccc(C(=O)NN2C(=O)C3C(c4ccccc4)C=CC(c4ccccc4)C3C2=O)c1 (stereo not given) | -52 | -38 | 1 | -4 | -47 | nt
COc1ccc2c(c1)-c1nc(NC(=O)c3cccs3)sc1CC2 | 3 | -31 | 5 | 0 | -13 | nt
Brc1ccc(-c2nn3c(-c4ccccc4)nnc3s2)o1 | 0 | nt | 2 | nt | -1 | nt
Cc1ccc(Cn2c(=S)[nH]c3ccc(N4CCOCC4)cc3c2=O)o1 | 12 | 14 | 69* | 3 | 6 | 61*
CCCn1c(C)cc(C(=O)COc2ccc(C)nc2[N+](=O)[O-])c1C | 0 | -6 | -1 | 3 | 3 | nt
Cc1cc(Br)cn2c(Cc3ccccc3)c(-c3ccco3)nc12 | 2 | nt | 35* | 5 | 0 | 12
Cc1nn(-c2ccccc2)c2c1C(c1cccs1)C(C#N)=C(N)O2 (stereo not given) | nt | 9 | nt | nt | nt | nt
O=C(O)c1ccccc1C(=O)Nc1n[nH]c(=S)s1 | 7 | 2 | 31* | -1 | 7 | 10
COC(=O)[C@]12C[C@H](CC(=O)N3CCN(C(=O)C4CC4)CC3)C(=O)N(Cc3ccc(Cl)cc3Cl)C1=C[C@H](C(C)(C)C)O[C@@H]2C | -21 | nt | 6 | nt | 5 | nt
COc1cccc(NC(=O)CSc2nc3c(sc4ccccc43)c(=O)n2CCN(C)C)c1 | -2 | -9 | 68* | -4 | 1 | 68*
COc1ccccc1C1C2=C(N=c3s/c(=C/c4cccc(OCC(=O)O)c4)c(=O)n31)c1ccccc1CC2 (stereo not given) | -18 | -51 | 56* | 11 | -20 | 22*
CC1CCN(Cc2c(O)ccc3c2O/C(=C\c2ccco2)C3=O)CC1 | nt | 16 | nt | nt | nt | nt
CCN=C(NCC)SC1CC(=O)N(CCc2ccccc2)C1=O (stereo not given) | -4 | nt | 35* | 6 | -13 | -1
Fc1ccc2nc(-c3ccc(CN4CCC5(CC4)CNc4ccccc45)cc3)c(-c3ccccc3)nc2c1 | 7 | nt | 3 | -6 | 0 | nt
CCn1c(Cl)c(C=O)s/c1=N\S(=O)(=O)c1ccccc1 | -4 | -29 | 49* | -6 | -4 | 27*
O=C(CSc1nnc(-c2ccccc2F)n1C1CCCCC1)Nc1cc(C(=O)O)ccc1Cl | -7 | -3 | 3 | 7 | 5 | nt
C[C@H](O)[C@@H]1CN2CCc3c([nH]c4c(-c5ccc6c(c5)OCO6)cccc34)[C@@H]2C[C@@H]1N(C)C(=O)Nc1ccccc1 | 10 | nt | 2 | nt | 5 | nt
FC(F)(F)c1ccccc1Cc1c(-c2ccco2)nc2ccc(Cl)cn12 | 6 | nt | 35* | 0 | -9 | 16
